According to ChEMBL document CHEMBL1144004, “Synthesis of (nor)tropeine (di)esters and allosteric modulation of glycine receptor binding” (Bioorg Med Chem, 2008):

Experiments:
Type in all cases: cell membranes
Rattus norvegicus [1] = species: Rattus norvegicus; experiment: Displacement of [3H]strychnine from Wistar rat glycine receptor in spinal cord membrane
Summary of the method: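 Male Wistar rat spinal cord crude synaptic membranes, washed in 50 mM Tris-HCl pH 7.4 and pre-spun in buffer with 200 mM KSCN. Binding in 50 mM Tris-HCl plus 200 mM KSCN with 3 nM [3H]strychnine, 0 °C for 35 min. Duplicate aliquots were vacuum-filtered on GF/B filters and counted by scintillation. Nonspecific binding was taken with 2 mM glycine. Displacement curves were fitted (Eq. 2) for K_A and α; 3–6 experiments.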

Rattus norvegicus [2] = species: Rattus norvegicus; experiment: (§1) Displacement of [3H]strychnine from Wistar rat glycine receptor in spinal cord membrane in presence of 10 uM glycine
Summary of the method: (§2)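 Rat spinal cord synaptic membrane [3H]strychnine (3 nM) binding in 50 mM Tris-HCl/200 mM KSCN, 0 °C, 35 min, with 10 μM glycine present during test-ligand displacement. Filtration on GF/B, scintillation counting. Nonspecific binding was defined by 2 mM glycine. IC50 and slope come from concentration-displacement curves; three experiments.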

[3] = as §1; summary of the method: as §2

Compound	K (Rattus norvegicus [1])	Activity (Rattus norvegicus [2])	IC50 [3]
CN1[C@@H]2CC[C@H]1C[C@H](OC(=O)c1cccc(C(=O)O[C@H]3C[C@H]4CC[C@@H](C3)N4C)c1)C2	0.197 µM		
O=C(O[C@@H]1C[C@H]2CC[C@@H](C1)N2)c1cccnc1	0.082 µM		
O=C(O[C@@H]1C[C@@H]2N[C@H](C1)[C@@H]1O[C@@H]12)[C@H](CO)c1ccccc1	8 µM		
O=C(OC1CC2CCC(C1)N2)c1c[nH]c2ccccc12 (stereo not drawn) [NORTROPISETRON]	0.017 µM	60%	9.3 nM
CN1[C@@H]2CCC[C@H]1C[C@H](OC(=O)/C=C/C(=O)O[C@@H]1C[C@H]3CCC[C@@H](C1)N3C)C2	20.8 µM		
CN1[C@@H]2CC[C@H]1C[C@@H](OC(=O)/C=C/C(=O)O[C@H]1C[C@H]3CC[C@@H](C1)N3C)C2	7.5 µM		
CN1[C@@H]2CC[C@H]1C[C@H](OC(=O)c1ccc(C(=O)O[C@H]3C[C@H]4CC[C@@H](C3)N4C)cc1)C2	24.6 µM		
CN1[C@@H]2CC[C@H]1C[C@H](OC(=O)c1cccnc1)C2	2.2 µM		
CCN1[C@@H]2CC[C@H]1C[C@@H](OC(=O)CCC(=O)O[C@H]1C[C@H]3CC[C@@H](C1)N3CC)C2	> 100 µM		
CN1[C@@H]2CC[C@H]1C[C@H](OC(=O)c1ccc(Cl)nc1)C2	5.7 µM		
O=C(O[C@H]1C[C@H]2CC[C@@H](C1)N2)C1c2ccccc2Oc2ccccc21	3.1 µM		
